{
  "source": "ChEMBL document CHEMBL4699465",
  "about": "“Isolation of Isotrichophycin C and Trichophycins G-I from a Collection of Trichodesmium thiebautii” (J Nat Prod, 2020)",
  "tested_on": "N2a",
  "test": "Cytotoxicity against mouse Neuro-2a cells assessed as reduction in cell viability incubated for 72 hrs by MTT assay",
  "type": "functional, cell-based",
  "outline": "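Murine neuroblastoma neuro-2A cells were tested over a range of concentrations, with four technical replicates per concentration. Each assay was run in triplicate. Doxorubicin served as the positive control. EC50 was taken from concentration–viability curves.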",
  "data": [
    {"smiles": "C#CCCCCC/C(=C/Cl)CC[C@H](O)/C=C(\\C)[C@H](O)CC=C", "values": [
      {"measurement": "EC50", "value": "> 50", "unit": "µM"}
    ]},
    {"smiles": "COC1=CC(=O)O[C@@H]([C@H](C)C[C@H](C)CC(C)=O)C1", "values": [
      {"measurement": "EC50", "value": "> 100", "unit": "µM"}
    ]},
    {"smiles": "C#CCCC/C(=C/Cl)C[C@H](O)CC[C@@H](C)C[C@@H](C)[C@H](O)CCCC[C@@H](C)[C@H](O)CC=C", "values": [
      {"measurement": "EC50", "value": 12, "unit": "µM"}
    ]},
    {"smiles": "C[C@H](CC[C@@H](O)C/C(=C/Cl)CCCC#CBr)C[C@@H](C)[C@@H](O)C/C=C/Cl", "values": [
      {"measurement": "EC50", "value": "> 100", "unit": "µM"}
    ]},
    {"smiles": "C=CC[C@@H](OC(C)=O)[C@H](C)CCCC[C@@H](OC(C)=O)[C@H](C)C[C@H](C)CC[C@H](C/C(=C\\Cl)Cc1ccccc1)OC(C)=O", "values": [
      {"measurement": "EC50", "value": "> 100", "unit": "µM"}
    ]},
    {"smiles": "C[C@H](CC[C@@H](O)C/C(=C/Cl)Cc1ccccc1)C[C@@H](C)[C@@H](O)C/C=C/Cl", "values": [
      {"measurement": "EC50", "value": 24, "unit": "µM"}
    ]},
    {"smiles": "C[C@H](CC[C@@H](O)C/C(=C\\Cl)Cc1ccccc1)C[C@@H](C)[C@@H](O)C/C=C/Cl", "values": [
      {"measurement": "EC50", "value": 13, "unit": "µM"}
    ]},
    {"smiles": "CCC(=O)N(C)CCC/C(=C\\Cl)C/C=C(\\C)C[C@@H](C)C[C@@H](C)[C@H]1CC(OC)=CC(=O)O1", "values": [
      {"measurement": "EC50", "value": 14, "unit": "µM"}
    ]},
    {"smiles": "C#CCCC/C(=C\\Cl)C[C@H](O)CC[C@@H](C)C[C@@H](C)[C@@H](O)C/C=C/Cl", "values": [
      {"measurement": "EC50", "value": 40, "unit": "µM"}
    ]},
    {"smiles": "C=CC[C@@H](O)[C@H](C)CCCC[C@@H](O)[C@H](C)C[C@H](C)CC[C@@H](O)C/C(=C\\Cl)Cc1ccccc1", "values": [
      {"measurement": "EC50", "value": 6.5, "unit": "µM"}
    ]},
    {"smiles": "C=CC[C@H](O)[C@H](C)C[C@H](C)CC[C@@H](O)C/C(=C\\Cl)Cc1ccccc1", "values": [
      {"measurement": "EC50", "value": 8.4, "unit": "µM"}
    ]},
    {"smiles": "COC1=CC(=O)O[C@@H]([C@H](C)C[C@H](C)CC[C@@H](O)C/C(=C/Cl)Cc2ccccc2)C1", "values": [
      {"measurement": "EC50", "value": 15, "unit": "µM"}
    ]},
    {"smiles": "CC(=O)O[C@H](CC[C@@H](C)C[C@@H](C)[C@H](C/C=C/Cl)OC(C)=O)C/C(=C\\Cl)Cc1ccccc1", "values": [
      {"measurement": "EC50", "value": "> 100", "unit": "µM"}
    ]},
    {"smiles": "C=CC[C@@H](O)/C(C)=C/[C@@H](O)CC/C(=C\\Cl)Cc1ccccc1", "values": [
      {"measurement": "EC50", "value": "> 50", "unit": "µM"}
    ]},
    {"smiles": "COc1cccc2c1C(=O)c1c(O)c3c(c(O)c1C2=O)C[C@@](O)(C(=O)CO)C[C@@H]3O[C@H]1C[C@H](N)[C@H](O)[C@H](C)O1", "note": "[DOXORUBICIN]", "values": [
      {"measurement": "EC50", "value": 127, "unit": "µM"}
    ]}
  ]
}
